# Assay results taken from ChEMBL document CHEMBL4680098, “Next-Generation Reduction Sensitive Lipid Conjugates of Tenofovir: Antiviral Activity and Mechanism of Release” (J Med Chem, 2016).
# Where a name gives a salt, the structure may show the parent alone.
# How the values were obtained:
# [1] = test system: HepG2; test: (§1) Cytotoxicity in uninfected human hepG2 assessed as reduction in cell viability by XTT assay; assay type: cell-based; settings: hepg2
# How it was run: (§2)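 Uninfected cells were plated and treated as in the anti-HBV plate: six ten-fold compound dilutions, 6 days at 37°C in 5% CO₂, medium renewed day 3. The monolayer was stained with XTT on day 6 and read at 450/650 nm, in triplicate.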
# [2] = Cytotoxicity in uninfected human PBMC assessed as reduction in cell viability by XTT assay; assay type: tissue-based
# How it was run: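 Fresh HIV/HBV-negative human PBMCs isolated by Ficoll-Hypaque and stimulated 48-72 h with 2 µg/mL PHA-P, then kept in RPMI 1640 with 15% FBS and IL-2. Plates were set up as for the anti-HIV assay but without virus, with compound up to 100 μM in log dilutions, for 7 days. Viability read by XTT at 450/650 nm, in triplicate.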
# [3] = Stability in PBS buffer at pH 7.4 assessed as compound decomposition by LC-MS analysis; assay type: physicochemical
# How it was run: (§3)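 Freshly prepared buffer (3.0 ml) was equilibrated at 37.4 ± 0.2 °C with DTT at ~0.1 M and stirred 10 min. Compound stock in water/MeOH was then added. Aliquots were taken from 0 min to 24 h, with shorter intervals where needed, diluted to 1025 µL with H₂O/MeOH/HCOOH (75:25:0.1) and analysed by LC-MS.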
# [4] = Stability in aqueous carbonate/bicarbonate buffer at pH 10.16 assessed as compound decomposition measured within 8 mins by LC-MS analysis; assay type: physicochemical; settings: read-out: Drug degradation; how it was run: as §3
# [5] = Stability in aqueous carbonate/bicarbonate buffer at pH 9.19 assessed as compound decomposition by LC-MS analysis; assay type: physicochemical; how it was run: as §3
# [6] = Stability in glycine/HCl buffer at pH 2.0 assessed as compound decomposition by LC-MS analysis; assay type: physicochemical; how it was run: as §3
# [7] = test system: Hepatitis B virus; test: Antiviral activity against HBV infected in human HepG2 assessed as reduction in viral replication incubated for 6 days by real time Q-PCR analysis; assay type: functional, organism-based; settings: HepG2, 144 h
# How it was run: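 Cells seeded at 1x10⁴/well, held 24 h at 37°C in 5% CO₂. Six ten-fold serial compound dilutions in RPMI1640 with 10% FBS were added in triplicate; medium-only wells served as virus controls. Cultured 6 days; medium with compound renewed on day 3. Day-6 supernatant diluted in buffer containing 40 μg/ml sheared salmon sperm DNA, boiled 15 min, then qPCR; HBV DNA copies interpolated from standard curve.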
# [8] = Therapeutic index, ratio of CC50 for uninfected human PBMC to EC50 for HIV1 infected in human PBMC; assay type: toxicity; settings: PBMC (uninfected for CC50, HIV-1 infected for EC50)
# [9] = Aqueous solubility of compound; assay type: physicochemical; settings: buffer
# [10] = test system: Human immunodeficiency virus 1; test: Antiviral activity against HIV1 infected in human PBMC assessed as reduction in viral replication incubated for 7 days by radioactive incorporation polymerization assay based reverse transcriptase activity detection method; assay type: functional, organism-based; settings: Human immunodeficiency virus 1, PBMC, 168 h
# How it was run: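 Fresh donor PBMCs (HIV/HBV negative) were isolated on Ficoll-Hypaque and stimulated 48-72 hr with PHA-P. They were then kept in RPMI 1640 with 15% FBS and IL-2, and used 72 hr after stimulation at 1×10^6 cells/ml. Compounds were tested up to 100 μM in five serial logarithmic dilutions. Infection used 50-150 TCID₅₀ per well (MOI ~0.002), in triplicate, with supernatant RT activity read at day 7.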
# [11] = Stability in pH 2.0 buffer assessed as compound decomposition measured up to 350 mins at 37 degC by LC-MS analysis; assay type: physicochemical; settings: pH 2, 350 min
# [12] = Stability in pH 11.56 buffer assessed as compound decomposition measured up to 350 mins at 37 degC by LC-MS analysis; assay type: physicochemical; settings: pH 11.56, 350 min
# [13] = Stability in pH 9.2 buffer assessed as compound decomposition measured up to 350 mins at 37 degC by LC-MS analysis; assay type: physicochemical; settings: pH 9.2, 350 min
# [14] = Therapeutic index, ratio of CC50 for uninfected human HepG2 cells to EC50 for HBV infected in human HepG2 cells; assay type: toxicity, cell-based
# [15] = as §1; assay type: cell-based; settings: uninfected HepG2 cells; how it was run: as §2
# [16] = Retention time in PBS buffer at pH 7.4 using compound 6 by LC-MS analysis; assay type: physicochemical
SMILES,CC50 [1],CC50 ([2]; pbmc),EC50 [7],selectivity ratio [8],EC50 [10],selectivity ratio [14],other results
C[C@H](Cn1cnc2c(N)ncnc21)OCP(=O)(O)OCCS,> 100 µM,> 100 µM,41.9 µM,,,,Stabilty [3]: Stable; degraded at 8 min [4]: 100%; Stabilty [5]: Unstable; Stabilty [6]: Stable
CCCCCCCCCCCCCCCCSSCCOP(=O)(O)CO[C@H](C)Cn1cnc2c(N)ncnc21,> 25 µM,,0.02 µM,22000,0.00065 µM,,solubility [9]: Insoluble
CCCCCCCCCCCCCCCCSSc1ccccc1COP(=O)(O)CO[C@H](C)Cn1cnc2c(N)ncnc21,17.5 µM,17.2 µM,4.48 µM,,,,
C[C@H](Cn1cnc2c(N)ncnc21)OCP(=O)(O)OCCCCS,> 100 µM,> 100 µM,> 100 µM,,,,Stabilty [11]: Stable; Stabilty [12]: Stable; Stabilty [13]: Stable
CCCCCCCCCCCCCCCCSSCCCCOP(=O)(O)CO[C@H](C)Cn1cnc2c(N)ncnc21,> 50 µM,> 50 µM,0.248 µM,> 100000,< 0.0005 µM,,solubility [9]: Insoluble
CCCCCCCCCCCCCCCCSSCc1ccccc1COP(=O)(O)CO[C@H](C)Cn1cnc2c(N)ncnc21,32.5 µM,15.9 µM,0.152 µM,,< 0.0005 µM,214,
CCCCCCCCCCCCSSCCCCCCOP(=O)(O)CO[C@H](C)Cn1cnc2c(N)ncnc21,,,1.05 µM,> 7000,0.007 µM,> 47,CC50 [15]: > 50 µM; CC50 ([2]; uninfected PBMC): > 50 µM
C[C@H](Cn1cnc2c(N)ncnc21)OCP(=O)(O)O [TENOFOVIR ANHYDROUS],,> 100 µM,,,0.32 µM,,Retention_time [16]: 0.66 min
CC(C)OC(=O)OCOP(=O)(CO[C@H](C)Cn1cnc2c(N)ncnc21)OCOC(=O)OC(C)C [TENOFOVIR DISOPROXIL FUMARATE],64.5 µM,,0.34 µM,9500,0.0045 µM,190,
